Paper PMC3782865 (Journal of medicinal chemistry, 2013)
Entries after “also recorded” stand apart in the source; their conditions may differ. Structures can show the parent of a compound that is named as a salt. Where two headings read alike, the source gives them in different places. One block for each compound: values may come before it.

Tests used:
RPMI-8226 cells [1] = test: Viability of RPMI-8226 cells, Alamar Blue assay; assay type: cell-based; details: for Toxicity to cells as a single agent: 4a 1 µM, 3 27 µM
Method in brief: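 RPMI-8226 myeloma cells grown in RPMI-1640 with 10% FBS, penicillin, streptomycin and plasmocin in a humidified 5% CO2 incubator. Cells were exposed to bortezomib or carfilzomib for 1 h, then to test compound (1 µM or 27 µM) or mock for 47 h. Viable cells were measured by Alamar Blue dye conversion. Mean ± SEM of three (bortezomib) or two to seven (carfilzomib) biological replicates.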

RPMI-8226 cells [2] = details: cited from earlier work
[3] = target: T1, proteasome caspase-like (Casp-L) sites in NCI-H929 and RPMI-8226 multiple myeloma cells (Homo sapiens, UniProt P28072); assay type: cell-based
T1 sequence (P28072 1-239): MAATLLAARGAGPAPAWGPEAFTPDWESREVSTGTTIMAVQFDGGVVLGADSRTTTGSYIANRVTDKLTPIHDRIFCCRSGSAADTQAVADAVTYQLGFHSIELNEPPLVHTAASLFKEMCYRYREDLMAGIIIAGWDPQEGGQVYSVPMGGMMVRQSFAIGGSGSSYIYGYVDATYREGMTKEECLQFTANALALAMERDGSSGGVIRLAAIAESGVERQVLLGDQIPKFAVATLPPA

[4] = system: proteasome trypsin-like (Tr-L) sites in NCI-H929 and RPMI-8226 multiple myeloma cells; assay type: cell-based; details: for IC50: ProteasomeGlo
[5] = system: trypsin-like (Tr-L) sites of purified 26S proteasomes from rabbit muscles; test: Inhibition of purified 26S proteasomes, trypsin-like sites; assay type: biochemical; details: purified rabbit 26S proteasomes
[6] = target: proteasome active sites (β2, β5) in extracts of HEK-293T cells (Homo sapiens, UniProt P28074+Q99436); test: Competition assays in HEK-293T cell lysate with activity-based probes; assay type: biochemical; details: HEK-293 extracts
[7] = system: cathepsins in NCI-H929 cells; test: Cathepsins activity assay; assay type: cell-based; details: 6 h treatment, Z-FR-amc
Method in brief: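 Treated and mock-treated cells were washed in PBS and permeabilised on ice with 0.05% digitonin in Tris-HCl pH 7.5 buffer. Cytosol was removed by centrifugation (15 min, 20 000g, 4 °C), and pellets were lysed in Bis-Tris pH 5.5/0.5% CHAPS. Protein-normalised acidic extracts were added to 40 µM substrate in phosphate buffer pH 6.0 with EDTA and DTT. Amc fluorescence was read continuously for 30 min, with rates taken from progress-curve slopes.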

[8] = target: T2, proteasome trypsin-like sites (Mus musculus, UniProt P70195); test: Inhibition of trypsin-like sites in mice; assay type: in vivo; details: manuscript in preparation
T2 sequence (P70195 44-277): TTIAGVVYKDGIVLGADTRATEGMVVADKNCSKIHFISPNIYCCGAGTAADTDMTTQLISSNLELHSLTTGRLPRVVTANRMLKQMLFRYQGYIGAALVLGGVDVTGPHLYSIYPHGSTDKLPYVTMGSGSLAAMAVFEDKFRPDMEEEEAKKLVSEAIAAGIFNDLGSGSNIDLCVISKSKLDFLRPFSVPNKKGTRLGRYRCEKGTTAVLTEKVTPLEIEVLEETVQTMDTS

[9] = read-out: IC50 Tr-L, NCI-H929, NCI-H929 cells, 6 h treatment

Compound: O=C(CCCCCCC(=O)Nc1ccccc1)NO [varinostat, reference compound]
Viability (RPMI-8226 cells [1]; 1 µM, 48 h treatment, single agent): 38.6 ± 0.5%

Compound: CC(=O)N[C@@H](CC(C)C)C(=O)N[C@@H](CC(C)C)C(=O)N[C@@H](CCCNC(=N)N)C(=O)[C@@]1(C)CO1 [1a]
IC50 (Chym-L)/IC50 (Tr-L) [5]: >30

Compound: CC(C)C[C@H](NC(=O)[C@H](Cc1ccc(N)cc1)NC(=O)[C@H](Cc1ccccc1)N=[N+]=[N-])C(=O)N[C@H](/C=C/S(C)(=O)=O)Cc1ccc(CN)cc1 [compound 11]
Inhibition of cathepsins in cells [7]: behaved similarly to 4a

Compound: Cc1c(O)cccc1C(=O)N[C@H](C(=O)N[C@@H](CO)C(=O)N[C@H](/C=C/S(C)(=O)=O)Cc1ccc(CN)cc1)C(C)C [compound 8]
IC50 [3]: > 30 µM | Inhibition of cathepsins in cells [7]: did not cause any inhibition of cathepsins | Difference in inhibition of trypsin-like activity (IC50) between NCI-H929 and RPMI-8226 cells ([4]; 6 h treatment): greater than 10 fold | IC50 [4, 9]: 0.2 µM | IC50 ([4]; read-out: IC50 Tr-L, RPMI-8226, RPMI-8226 cells, 6 h treatment): 3.2 µM

Compound: CC(C)C[C@H](NC(=O)[C@H](Cc1ccccc1)N=[N+]=[N-])C(=O)N[C@@H](CC(C)C)C(=O)N[C@H](/C=C/S(C)(=O)=O)Cc1ccc(CN)cc1 [compound 4a, N3Phe-Leu-Leu-Phe(4-CH2NH2)VS TFA Salt]
Toxicity to cells as a single agent (RPMI-8226 cells [1]): not toxic; also recorded: no effect on cells when used as a single agent | Sensitization to bortezomib (RPMI-8226 cells [1]; bortezomib 1 h, then 47 h 4a (1 µM)): sensitized them to bortezomib | Inhibition of trypsin-like sites in mice [8]: capable of inhibiting trypsin-like sites in mice | Inhibition of cathepsins in cells [7]: Partial inhibition of cathepsins | Treatment time to steady-state inhibition of trypsin-like activity ([4]; RPMI-8226 cells): 1 h

Compound: CC(C)C[C@H](NC(=O)[C@H](Cc1ccncc1)NC(=O)[C@H](Cc1ccccc1)N=[N+]=[N-])C(=O)N[C@H](/C=C/S(C)(=O)=O)Cc1ccc(CN)cc1 [compound 10]
Inhibition of cathepsins in cells [7]: partly reduced cathepsin activity

The next lines start with results.

IC50 [3]: > 30 µM | IC50 [4, 9]: 0.9 µM
Compound: Cc1c(O)cccc1C(=O)N[C@H](C(=O)N[C@@H](CO)C(=O)N[C@@H](CCCNC(=N)N)C(=O)[C@@]1(C)CO1)C(C)C [compound 3]
Toxicity to cells as a single agent (RPMI-8226 cells [1]): no effect on cells when used as a single agent | Toxicity to myeloma cells as a single agent (RPMI-8226 cells [2]): not toxic | Treatment time to steady-state inhibition of trypsin-like activity ([4]; RPMI-8226 cells): > 6 h

IC50 (Chym-L)/IC50 (Tr-L) [5]: <0.00017
Compound: CC(C)C[C@@H](/C=C/S(C)(=O)=O)NC(=O)[C@H](CC(C)C)NC(=O)[C@H](Cc1ccc(N)cc1)NC(=O)[C@H](Cc1ccccc1)N=[N+]=[N-] [compound 16]

IC50 (Chym-L)/IC50 (Tr-L) [5]: >375
Compound: CC(=O)N[C@@H](CCCNC(=N)N)C(=O)N[C@@H](CC(C)C)C(=O)N[C@@H](CCCNC(=N)N)C(=O)[C@@]1(C)CO1 [compound 2]

Inhibition/labeling of proteasome active sites in extracts [6]: reacted with β2 and β5 subunits
Compound: CC1=CC(C)=[N+]2C1=C(CCCCc1cn([C@@H](Cc3ccccc3)C(=O)N[C@@H](CC(C)C)C(=O)N[C@@H](CC(C)C)C(=O)N[C@H](/C=C/S(C)(=O)=O)Cc3ccc(CN)cc3)nn1)c1c(C)cc(C)n1[B-]2(F)F [compound 19, Bodipy-triazole-Phe-Leu-Leu-Phe(4-CH2NH2)VS TFA Salt]

Inhibition/labeling of proteasome active sites in extracts [6]: most potent inhibitor in extracts
Compound: CC(C)C[C@H](NC(=O)[C@H](Cc1ccc(CN)cc1)NC(=O)[C@H](Cc1ccccc1)N=[N+]=[N-])C(=O)N[C@H](/C=C/S(C)(=O)=O)Cc1ccc(CN)cc1 [compound 12]
Inhibition of cathepsins in cells [7]: slightly more potent inhibitor of cathepsins

IC50 (Chym-L)/IC50 (Tr-L) [5]: ≪0.0067
Compound: Cc1c(O)cccc1C(=O)N[C@H](C(=O)N[C@@H](CO)C(=O)N[C@H](/C=C/S(C)(=O)=O)Cc1ccc(N)cc1)C(C)C [compound 9]

Inhibition/labeling of proteasome active sites in extracts [6]: reduced the specificity
Compound: CC1=CC(C)=[N+]2C1=C(CCCCc1cn([C@@H](Cc3ccccc3)C(=O)N[C@@H](Cc3ccc(CN)cc3)C(=O)N[C@@H](CC(C)C)C(=O)N[C@H](/C=C/S(C)(=O)=O)Cc3ccc(CN)cc3)nn1)c1c(C)cc(C)n1[B-]2(F)F [compound 20]
